Data taken from the EternaBench riboswitch data.

Test system: MS2 coat protein
Experiment: apparent Kd, MS2 coat protein; higher = weaker binding; RNA-MaP array
How it was run: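 Designed RNAs were transcribed on an Illumina sequencing chip from sequenced DNA templates. They were incubated at room temperature with fluorescently labeled MS2 coat protein at 1.5 nM to 3 μM, for 0.8–1.5 h at the lowest to 10–20 min at the highest concentrations, in Tris-HCl pH 7.5 buffer with KCl, MgCl2, BSA, DTT, tRNA and Tween20, with or without input ligand. Apparent Kd is the median of per-cluster binding-curve fits. Designs measured on fewer than 10 clusters were excluded.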

[1] = designed as: OFF switch for flavin mononucleotide, no ligand
[2] = ligand present: flavin mononucleotide, designed as: OFF switch for flavin mononucleotide
[3] = designed as: ON switch for flavin mononucleotide, no ligand
[4] = ligand present: flavin mononucleotide, designed as: ON switch for flavin mononucleotide

Sequence	apparent Kd [1]	apparent Kd [2]	apparent Kd [3]	apparent Kd [4]	also measured
ACCCACAGAGGAUAUACAGCGAAACCUCAUAUUAAAUAUUCACAUGAGGAUCACCCAUGUAGAAGGCUGGAGAA	10.9 nM	38.8 nM			
UAAUCAGUGAUAGGAUAUCGUAGCUCAGAUAGGCGAGAAGGAUCUGACUCCACAUGAGGAUCACCCAUGUUGUACAUACAGGAC			19.5 nM	17.1 nM	
ACAUGAGGAUCACCCAUGUUUGGGCAAAGAUUGAUUGACACGAGAAGGGCCCGCGUACGUCGUAGGCAGGAUAUCGAGUACCGG	32.2 nM	31.1 nM			
AGCAUGACAGCAGGAUAUGCGAACAGAAAUAGUGCAGAAGGGCUUUACACAUGAGGAUCACCCAUGUCCGCAAGGAUGCGUAUG			41.1 nM	19.4 nM	
CGACAUUAAACAUGAGGAUCACCCAUGUGACCCUAUUGUCCAAAGGAUAUCUUAUGAAUAGAGAAAGAGAAGGUUGUAUUCCCA	241 nM	196 nM			
CCGAGCACAGGAUAUACAUGAGGAUCACCCAUGUAUACGAAUACGACACAUCCUGCGUGUAGAAGGGUGGCAAA	6.47 nM	6.22 nM			
ACAUGAGGAUCACCCAUGUCCUAAAAUGAGGCGAAUACGGCCAAGGAUAUUGGAACAACAGAAGUCAAGAAGGUGGCUAAAUUA			56.7 nM	28.3 nM	
GGUUAACAUGAGGAUCACCCAUGUUAGGAUAUGCUACAGAGUCUGGUCCCUGGAAAUGGCAGAAGGAACGUGUU	17.2 nM	16.2 nM			
CCGGGCAGUUUAGGAUAUACACGUGAUUCAUGCGUAGAAGGAAAUCACAGAAUAGUUUCCUGGACAUGAGGAUCACCCAUGUAG			252 nM	147 nM	
CUGUAGACAGGAUAUGUUGUGCCGUACAUGAGGAUCACCCAUGUGAGAUCUCGCUACCAUACAGAAGGGUCUAAAC	43.2 nM	57.4 nM			
AGGCUAUGUGAGAAGGCCGAAUGCCUAUAGUGCGGAGGAUAUCAAUCAACAUGAGGAUCACCCAUGUAGCAAAUCGUAGUUCUC			84.3 nM	60.1 nM	
AGAACCAUAGUAGGAUAUGAGACGUUAUUGGUAACAGAAGGACUAGCUGUAACAUGAGGAUCACCCAUGUGGGCCGGACAGAGG			14.1 nM	11.5 nM	
GAGACAGGGCAGAAGGUUCUAAACGGCUAAAUGAAAGGAUAUGCAAACAUUGACAUGAGGAUCACCCAUGUGUUAAAAGCUACG	12.1 nM	9.88 nM			
GCUGGACAUGAGGAUCACCCAUGUGAGGAUAUGAGAAGUAUCAUGCACCCGAUCCAUCUCAGAAGGCACAGGUG	71.5 nM	258 nM			
UGCGAUGAACCUGAUACCAGAUGUAUUUGCUCCUCGGACAACAUGAGGAUCACCCAUGUCAUCCCUUGGCAGCAGGAGCGAAAGC					apparent Kd (designed as: OFF switch for theophylline, no ligand): 11.9 nM; apparent Kd (ligand present: theophylline, designed as: OFF switch for theophylline): 44.1 nM
CCACAGUAUAAAGGAUAUGCGGCCACGGCAACAGCAGAAGGUUAUGCCACUGUACAUGAGGAUCACCCAUGUCCAACUUUCCCU			23.8 nM	11.9 nM	
AUGAACAACCAGAAGGCAACGUUGGCCCAAGUUUGAGGAUAUGGACGUGGAAGUUCGCACAUGAGGAUCACCCAUGUAGAUCAG	14 nM	12.8 nM			
UAAAAGUUAGGAUAUACUAGUGAGCAAUGAAUAACAAAGUAACAUGAGGAUCACCCAUGUAGAAGGAACUGCAG	12.1 nM	12.4 nM			
GCGCCAAGUAAGAAGGGCUCAAAGGAAAACCUAGACUUCACUACAUGAGGAUCACCCAUGUCUCAGCAGGAUAUUAUCGGUCAA			22.2 nM	17.9 nM	
AAAGGUCAGGAGAAGGUGCCUCUAUUACGUCGGCAAGGAUAUCCACAGCGGGCGAUUAUGCGUACAUGAGGAUCACCCAUGUUA	92.3 nM	43.5 nM			
